From ChEMBL document CHEMBL3352321, “Design and total synthesis of Mannich derivatives of marine natural product lamellarin D as cytotoxic agents” (2014)
The source made the active and inactive calls. The rule behind the calls is not given here.

Legend:
HT-29 = experiment: Antiproliferative activity against human HT-29 cells assessed as growth inhibition after 72 hrs by MTT assay; format: functional; conditions: HT-29, 72 h
How it was run: (§1)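 ATCC-sourced cells seeded at 4000 per well and left 12 h, then medium exchanged for fresh medium carrying graded compound concentrations for 72 h. MTT (5 mg/mL, 10 µl) added for 3 h, formazan dissolved in DMSO, absorbance read at 540 nm. GI50 taken from dose-response curve; mean ± SEM of three independent experiments.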

K562 = experiment: Antiproliferative activity against human K562 cells assessed as growth inhibition after 72 hrs by MTT assay; format: functional; conditions: K562, 72 h; how it was run: as §1
MDA-MB-231 = experiment: Antiproliferative activity against human MDA-MB-231 cells assessed as growth inhibition after 72 hrs by MTT assay; format: functional; conditions: MDA-MB-231, 72 h; how it was run: as §1
HepG2 = experiment: Antiproliferative activity against human HepG2 cells assessed as growth inhibition after 72 hrs by MTT assay; format: functional; conditions: HepG2, 72 h; how it was run: as §1
[1] = molecular target: T1, DNA topoisomerase (Bos taurus) (UniProt A0JN73); experiment: Inhibition of calf thymus Topoisomerase 1-mediated relaxation of supercoiled pBR322 DNA at 100 uM after 30 mins by gel electrophoresis
T1 sequence (whole entry): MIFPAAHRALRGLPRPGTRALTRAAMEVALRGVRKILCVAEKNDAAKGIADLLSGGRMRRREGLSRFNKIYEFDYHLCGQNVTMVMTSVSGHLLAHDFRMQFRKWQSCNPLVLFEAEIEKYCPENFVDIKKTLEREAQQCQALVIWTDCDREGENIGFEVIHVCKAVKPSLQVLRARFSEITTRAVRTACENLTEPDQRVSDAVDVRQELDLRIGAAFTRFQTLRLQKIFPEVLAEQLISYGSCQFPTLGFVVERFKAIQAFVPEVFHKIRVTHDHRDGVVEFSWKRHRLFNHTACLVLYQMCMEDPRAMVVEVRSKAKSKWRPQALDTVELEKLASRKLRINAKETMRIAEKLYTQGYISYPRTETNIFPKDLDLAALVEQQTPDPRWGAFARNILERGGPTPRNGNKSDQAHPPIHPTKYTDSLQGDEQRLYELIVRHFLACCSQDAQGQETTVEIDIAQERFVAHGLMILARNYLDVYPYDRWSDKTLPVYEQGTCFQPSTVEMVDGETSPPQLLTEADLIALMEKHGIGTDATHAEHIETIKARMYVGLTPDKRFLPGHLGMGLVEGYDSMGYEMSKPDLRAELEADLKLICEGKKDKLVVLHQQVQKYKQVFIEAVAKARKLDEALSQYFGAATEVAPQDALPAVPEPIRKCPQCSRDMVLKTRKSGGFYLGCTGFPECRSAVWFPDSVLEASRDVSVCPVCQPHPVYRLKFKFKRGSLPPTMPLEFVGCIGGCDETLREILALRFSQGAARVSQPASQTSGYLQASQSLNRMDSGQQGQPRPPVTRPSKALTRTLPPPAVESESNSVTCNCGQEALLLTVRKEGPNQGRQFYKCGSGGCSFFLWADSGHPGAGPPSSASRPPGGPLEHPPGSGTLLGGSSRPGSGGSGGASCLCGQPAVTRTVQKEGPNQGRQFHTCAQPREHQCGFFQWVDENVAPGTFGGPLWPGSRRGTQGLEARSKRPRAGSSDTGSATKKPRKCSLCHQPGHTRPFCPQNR
How it was run: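 Supercoiled pBR322 DNA incubated with 1 unit calf thymus topoisomerase I, with or without compound at 100 µM, 30 min at 37 °C. Stopped with 10% SDS, run on 1% agarose gel, stained 15 min with DNA gel stain and imaged under UV. Controls without enzyme included.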

| Structure (SMILES) | GI50 (HT-29) | GI50 (K562) | GI50 (MDA-MB-231) | GI50 (HepG2) | inhibition [1] |
| --- | --- | --- | --- | --- | --- |
| COc1cc(-c2c3c4cc(OC)c(O)cc4oc(=O)c3n3ccc4cc(O)c(OC)cc4c23)ccc1O [LAMELLARIN D] | 4.47 µM | 0.08 µM | 0.32 µM | 0.09 µM | Active |
| COc1cc(-c2c3c4cc(OC)c(O)c(CN(C)C)c4oc(=O)c3n3ccc4c(CN(C)C)c(O)c(OC)cc4c23)ccc1O | 5.68 µM | 9.62 µM | 9.89 µM | > 50 µM | Active |
| COc1cc(-c2c3c4cc(OC)c(O)cc4oc(=O)c3n3ccc4c(CN5CCOCC5)c(O)c(OC)cc4c23)ccc1O | 13 µM | 2.84 µM | 19.9 µM | 4.47 µM | Active |
| COc1cc2c(cc1O)oc(=O)c1c2c(-c2cc(CN(C)C)c(O)c(OC)c2)c2c3cc(OC)c(O)cc3ccn21 | 6.41 µM | 1.85 µM | 3.98 µM | 30.1 µM | inactive |
| COc1cc(-c2c3c4cc(OC)c(O)cc4oc(=O)c3n3ccc4c(CN(C)C)c(O)c(OC)cc4c23)ccc1O | 15 µM | 1.34 µM | 13.1 µM | 6.37 µM | Active |
| COc1cc(-c2c3n(c4c(=O)oc5cc(O)c(OC)cc5c24)CCc2cc(O)c(OC)cc2-3)ccc1O | 40.8 µM | 1.61 µM | 17.9 µM | 2.14 µM | inactive |
| COc1cc(-c2c3c4cc(OC)c(O)c(CN(C)C)c4oc(=O)c3n3ccc4cc(O)c(OC)cc4c23)ccc1O | 5.46 µM | 0.43 µM | 3.3 µM | 2.63 µM | inactive |
| COc1cc(-c2c3c4cc(OC)c(O)cc4oc(=O)c3n3ccc4c(CN5CCCCC5)c(O)c(OC)cc4c23)ccc1O | 18.3 µM | 9.94 µM | 33.1 µM | 21.3 µM | Active |
| COc1cc(-c2c3c4cc(OC)c(O)c(CN5CCCCC5)c4oc(=O)c3n3ccc4cc(O)c(OC)cc4c23)ccc1O | 2.5 µM | 1.95 µM | 7.25 µM | 6.99 µM | Active |
| CCN(CC)Cc1c(O)c(OC)cc2c1oc(=O)c1c2c(-c2ccc(O)c(OC)c2)c2c3cc(OC)c(O)cc3ccn21 | 2.52 µM | 1.04 µM | 5.78 µM | 5.04 µM | Active |
| CCCN(CCC)Cc1c(O)c(OC)cc2c1oc(=O)c1c2c(-c2ccc(O)c(OC)c2)c2c3cc(OC)c(O)c(CN(C)C)c3ccn21 | 2.83 µM | 7.16 µM | 6.15 µM | 15.8 µM | Active |
| COc1cc(-c2c3c4cc(OC)c(O)c(CN5CCOCC5)c4oc(=O)c3n3ccc4cc(O)c(OC)cc4c23)ccc1O | 2.64 µM | 2.25 µM | 4.87 µM | 3.69 µM | Active |
| CCCN(CCC)Cc1c(O)c(OC)cc2c1oc(=O)c1c2c(-c2ccc(O)c(OC)c2)c2c3cc(OC)c(O)cc3ccn21 | 2.92 µM | 2.37 µM | 9.75 µM | 6.83 µM | Active |
